Measured values from the RNAGym collection of RNA variant scans (doi:10.1126/science.aae0568).
This sample holds only a part of the variants without activity.

B1: tRNA (parent)
chain: GUUCCGUUGGCGUAAUGGUAACGCGUCUCCCUCCUAAGGAGAAGACUGCGGGUUCGAGUCCCGUACGGAACG

Variants of: B1
Test: yeast fitness relative to wild type (ratio to wild type); higher = fitter; tRNA-Arg(CCU), competitive growth, 37 C, YPD
In short: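 The tRNA-Arg(CCU) gene variants were made by chemical synthesis with a 3% per-site mutation rate at 69 sites and inserted at the native genomic locus of Saccharomyces cerevisiae. After pooling, the strains were competed in YPD at 37°C for 24 hours in six parallel replicates. Gene amplicons from the start population and each end population were read by 100-nucleotide paired-end sequencing, and Darwinian fitness relative to wild type was taken from genotype frequency changes. Genotypes needed ≥ 100 starting reads, and estimates < 0.5 were set to 0.5.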

Point of comparison: G6A U59C G68A, yeast fitness 0.567. Against it:
- G6A U13G G50C — lower, 0.538
- U7A A36G C60A — lower, 0.533
- G6C U28G — higher, 0.644
- G6C A20G C22A C31G — lower, ≤ 0.5
- G6C A45C — higher, 0.614
- G6A U7G C24A U26C — lower, ≤ 0.5
- G6A G12A C22A — higher, 0.603
- G6C C22A A57U — lower, ≤ 0.5
- U7A A14G — higher, 0.709
- G6C C60U — higher, 0.712
- G6A C22G — higher, 0.702
- U7A A42U A45G — lower, ≤ 0.5
- G6C G39A — higher, 0.86
- G6A G9C C11G G25A C34U G68A — lower, ≤ 0.5
- G6C C46G A57G C62U C66U — lower, ≤ 0.5
- G6C G39C G52A U53A — lower, ≤ 0.5
- U7A A14G C31U G39C A40C A45U G68C — lower, 0.555
- G6A G44A C46A G52A C66U — lower, 0.526
- G6C U16G A45U — higher, 0.584
- G6A G17C C31A A36U G56A — higher, 0.632
- U7A A20G G23C C29G G51A G56U — lower, ≤ 0.5
- G6C A15U G23C C31G A37G G56C — lower, ≤ 0.5
- U7A C33A G50A C61G — lower, ≤ 0.5
- G6C C34U A43G G48A A57G — lower, ≤ 0.5
- G6A C29A C55U — lower, 0.514
- U7A A20G G41A A42C G50C A70G — lower, ≤ 0.5
- G6C A15G C22A C29G A37C G50C C66U — lower, ≤ 0.5
- G6C U7C G9C — lower, ≤ 0.5
- G6A U54G — higher, 0.611
- G6C C11A A43U G48C — lower, ≤ 0.5
- G6A C22G A40C G41C G68C — lower, ≤ 0.5
- U7A C11G A36U A57C — lower, ≤ 0.5
- U7A G12A C27A — lower, ≤ 0.5
- G6C G52A — higher, 0.683
- G6C G52C — higher, 0.653
- G6C C11G A15G G68C — lower, 0.503
- G6A U16A G25C — higher, 0.644
- G6A C24U C49A — lower, ≤ 0.5
- U7A C27U C29U G58A G68A — lower, ≤ 0.5
- G6A U54A C62U A65G G68A — lower, 0.548
- G6C C24U C49U G56C — lower, 0.52
- U7A A36G A40G G56C C62A — lower, ≤ 0.5
- G6A G25C G48C — higher, 0.654
- G6A C31U A36G — lower, ≤ 0.5
- G6A U28G C34U — lower, ≤ 0.5
- G6C G41C C62U — lower, ≤ 0.5
- G6A G25A A45U C62A — lower, ≤ 0.5
- G6C C22U C24G C27U C29A C30U C31G A70C — lower, ≤ 0.5
- G6A U26C C62U — lower, ≤ 0.5
- G6C G56A G67A — higher, 0.588
- U7A A14C A20G C27U A45U G67A — lower, ≤ 0.5
- G6C G17A C30U A42C G52C G63A A65U — lower, ≤ 0.5
- U7A C29A U47C G58A C61G A70U — higher, 0.588
- G6A G12A A20G C22G U26A G48C A65U — lower, ≤ 0.5
- U7A A15G G23A G51A C55A C66U — lower, ≤ 0.5
- G6C C30U U59G C61A — higher, 0.575
- G6A U32A — higher, 0.809
- G6C U28C A36C G51A C66A — lower, ≤ 0.5
- U7A A42G C55G A57C — lower, ≤ 0.5
- G6A C24G C31G C34U — lower, ≤ 0.5
- G6C C24U G38C A40G — lower, ≤ 0.5
- U7A G9C G12A G17C G48A — lower, ≤ 0.5
- U7A C27A C66U — lower, ≤ 0.5
- U7A G12A G18U C31U C49G — lower, ≤ 0.5
- G6C A40C A45C — lower, ≤ 0.5
- G6C C11G C33U — lower, ≤ 0.5
- G6C C24G C34U U53C C55G C62A A70U — lower, ≤ 0.5
- G6C A20G A42C A45C — lower, ≤ 0.5
- U7A A69C — higher, 0.794
- G6A G18C C22G A65C — lower, ≤ 0.5
- G6A G18C C49U C61G — lower, ≤ 0.5
- U7A A20C C29U C33G — higher, 0.638
- G6C C11A C22U — higher, 0.573
- G6A G9A A36C A37U G51A C62G — lower, ≤ 0.5
- G6C G17A A36U C46A C66A — lower, 0.512
- G6A G10C C29U C61A C62U A65U A69C — lower, ≤ 0.5
- G6A C33G C55G C61G — lower, ≤ 0.5
- G6A C27G A57C C66G — lower, ≤ 0.5
- G6C G23A A70U — lower, ≤ 0.5
- G6A C46G G51A — higher, 0.637
- U7A A15U A36C A37U A43C C46U C49G G50A — lower, ≤ 0.5
- G6C C22U C24G C27U C29A C30U C31G G58A — lower, ≤ 0.5
- G6A G44A A69C — higher, 0.576
- G6C U8A G51A — lower, ≤ 0.5
- G6C A15G G56C — lower, ≤ 0.5
- U7A C27U C55U — lower, ≤ 0.5
- G6A C27U A45C U59C C62U — lower, ≤ 0.5
- G6C U8A — higher, 0.674
- G6A G9C G44C C66U — lower, ≤ 0.5
- G6C U7C G9C A65G — lower, ≤ 0.5
- G6C G17C C34U C46A U64A — higher, 0.597
- G6A G23C C60A — higher, 0.573
- G6C C29G U35C A57G — lower, ≤ 0.5
- G6C C33U G52A — lower, ≤ 0.5
- G6C A15G G58C G68A — lower, ≤ 0.5
- G6C A15C A21C C34U A37U — lower, 0.502
- U7A C29A A65C — lower, ≤ 0.5
- G6A C62A — higher, 0.873
- G6C C22U C30A C49U G52C — higher, 0.683
- U7A C11U A36U A57C — lower, ≤ 0.5
- G6A G9C C11G C34U U59A A69C — lower, ≤ 0.5
- G6A U13G C27U — lower, 0.539
- G6A U16C G67C — lower, ≤ 0.5
- G6C G12A C24G G58C — lower, ≤ 0.5
- G6C A36C A40G G48A A65U C66U A69U — lower, ≤ 0.5
- G6A U16A G63A — higher, 0.569
- G6A C55U — higher, 0.677
- G6A G18A C22U — higher, 0.6
- G6C G56A C60G — lower, ≤ 0.5
- G6C C11U A20C — lower, ≤ 0.5
- G6C A65U — higher, 0.917
- G6C A15U C60G C66U — lower, ≤ 0.5
- U7A A15U U54C — lower, ≤ 0.5
- U7A A15G G23C C33G G63A — lower, ≤ 0.5
- U7A C27U G52C G68C — lower, ≤ 0.5
- G6A U16G — higher, 0.85
- U7A C11U A36U — lower, ≤ 0.5
- G6C G50C C62G C66U — higher, 0.673
- G6C A42C C49U C55U — higher, 0.578
- G6A G9C A14C C27A C31U C34A A42C C46G — lower, ≤ 0.5
- G6A G10A U26A C27U C29A A65G G68C — lower, ≤ 0.5
- G6A C29G G38C A40G A45C — lower, ≤ 0.5
- G6A C34A A40U U64A — lower, ≤ 0.5
- G6A C22U U53G — higher, 0.653
- U7A C62G — higher, 0.63
- G6A C62A A70C — higher, 0.636
- U7A A15U A40G G48A G68C — lower, ≤ 0.5
- G6C C11G A15C G25C C27G C30G G38C A70G — lower, ≤ 0.5
- U7A C55U C61A — lower, 0.508
- G6A G18C A37C C60G A65G — lower, ≤ 0.5
- G6A C24A G38A G39C — lower, ≤ 0.5
- U7A A37G A43G U53A G58C C66G — lower, ≤ 0.5
- G6C G39C G51A — higher, 0.741
- G6C C11U A15G A21U C30G G44A G52A — higher, 0.791
- U7A C34G C66U — lower, ≤ 0.5
- U7A A20C G25A G68C — lower, ≤ 0.5
- G6A C61A C62U A65U A69C — lower, ≤ 0.5
- G6C C60G A65U — lower, ≤ 0.5
- G6A C34A A40U U59G — lower, ≤ 0.5
- G6A C24G U35A C46U G51C C55U A65C — lower, ≤ 0.5
- G6C A37U C49U A69U — higher, 0.585
- U7A C24U U47C — lower, 0.566
- G6C A37G C60G A65U — lower, ≤ 0.5
- G6A C49A G63A — lower, ≤ 0.5
- U7A A42G G52C G56A — lower, ≤ 0.5
- U7A C27U A57U A65C — lower, ≤ 0.5
- G6C A15C C31G C33G C55U C61U — lower, ≤ 0.5
- G6C A57U — higher, 0.663
- G6C G23C C24A G52A C55U — lower, ≤ 0.5
- U7A C34A G44A C46U A70C — lower, ≤ 0.5
- G6A G52C — higher, 0.635
- G6C A20U A21G A37U C60G C62G — lower, ≤ 0.5
- U7A A15C C27A U47C — lower, ≤ 0.5
- G6A C27A A36G A70U — lower, ≤ 0.5
- G6A C29U G50C U53C A57U C61G — lower, ≤ 0.5
- G6A C30U U35C — lower, ≤ 0.5
- G6C C61U A70G — lower, 0.554
- G6A U35A A40U G41C C49A — lower, ≤ 0.5
- G6A U26G G48A C61U — higher, 0.684
- G6A C29U C31U C33G U35C — lower, ≤ 0.5
- G6C C11U C27G G41C C61A — lower, ≤ 0.5
- G6C A42C A43U — lower, ≤ 0.5
- G6C U7A U64G — lower, ≤ 0.5
- G6A U13A C46G — lower, ≤ 0.5
- G6A C27U A57U — lower, 0.544
- U7A A14U A15C U32C C46U G51C — lower, ≤ 0.5
